Measurements: ChEMBL document CHEMBL1154601, “A new series of amodiaquine analogues modified in the basic side chain with in vitro antileishmanial and antiplasmodial activity” (Eur J Med Chem, 2009)

Legend:
KB = test: Cytotoxicity against human KB cells after 72 hrs by Alamar blue assay; format: cell-based
Method in brief: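 Monolayers grown in RPMI 1640 + 10% heat-inactivated FCS at 37°C, 5% CO2. After 72 h compound exposure, Alamar Blue added and incubated a further 2-4 h. Fluorescence read at 530/580 nm, cut-off 550 nm. Podophyllotoxin served as positive control. IC50 is the concentration killing 50% of cells.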

Plasmodium falciparum [1] = test: Antimalarial activity against chloroquine-susceptible Plasmodium falciparum 3D7 assessed as inhibition of parasite growth after 48 hrs by [3H]hypoxanthine reuptake assay; format: functional, organism-based
Method in brief: (§1)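 Synchronised ring-stage cultures at 1% parasitemia, 5% hematocrit, in RPMI 1640 at 37°C, 5% CO2; top final test concentration 30 µg/mL. After 24 h, (3H)-hypoxanthine (0.2 µCi/well) was added, followed by a further 48 h incubation. Plates were freeze/thawed and harvested, and uptake was counted by scintillation. IC50 came from sigmoidal regression as the mean of at least three determinations.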

Plasmodium falciparum [2] = test: Antimalarial activity against chloroquine-resistant Plasmodium falciparum K1 assessed as inhibition of parasite growth after 48 hrs by [3H]hypoxanthine reuptake assay; format: functional, organism-based; method in brief: as §1
Leishmania donovani = test: Antileishmanial activity against Leishmania donovani MHOM/ET/ 67/HU3 amastigote infected in CD1 mouse peritoneal exudate macrophages assessed as parasite growth inhibition after 5 days by Giemsa staining; format: functional, organism-based; details: MHOM/ET/ 67/HU3, 120 h
Method in brief: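 Macrophages from starch-induced peritoneal exudate, harvested after 24 h, held 24 h in RPMI 1640 + 10% HIFCS at 37°C, 5% CO2. Infected with hamster-spleen-derived amastigotes at 5 parasites:1 macrophage, then 24 h later drug applied for 5 days, overlay renewed day 3. Top concentration 30 µg/mL, quadruplicates. Methanol fixation, microscopic scoring. IC50 by sigmoidal regression, mean of at least three determinations.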

| SMILES | IC50 (KB) | IC50 (Plasmodium falciparum [1]) | IC50 (Plasmodium falciparum [2]) | IC50 (Leishmania donovani) |
| --- | --- | --- | --- | --- |
| CCN(CCNC(=O)[C@H](C)N)Cc1cc(Nc2ccnc3cc(Cl)ccc23)ccc1O | 10.4 µM | 0.0122 µM | 14.1 µM | 5.15 µM |
| CCN(CC)Cc1cc(Nc2ccnc3cc(Cl)ccc23)ccc1O | 90 µM | 0.00215 µM | 0.00861 µM | 1.4 µM |
| OCc1cc(Nc2ccnc3cc(Cl)ccc23)ccc1O | 198 µM | 0.712 µM | 1.42 µM | > 89 µM |
| Oc1ccc(Nc2ccnc3cc(Cl)ccc23)cc1CN1CCN(c2nc3ccccc3s2)CC1 | 45.2 µM | 0.0146 µM | 1.48 µM | 12.9 µM |
| Oc1ccc(Nc2ccnc3cc(Cl)ccc23)cc1CN1CCN(c2ccccc2)CC1 | 8.63 µM | 0.00352 µM | 0.0018 µM | 9.68 µM |
| Oc1ccc(Nc2ccnc3cc(Cl)ccc23)cc1CN1CCN(c2nc3ccccc3o2)CC1 | 8.02 µM | 0.00168 µM | 0.387 µM | 14.6 µM |
| CCN(CCNC(=O)Nc1ccccc1)Cc1cc(Nc2ccnc3cc(Cl)ccc23)ccc1O | 5.33 µM | 0.00822 µM | 0.238 µM | 1.83 µM |
| Oc1ccc(Nc2ccnc3cc(Cl)ccc23)cc1CN1CCN(c2ncccn2)CC1 | 8.03 µM |  |  | 7.21 µM |
| Oc1ccc(Nc2ccnc3cc(Cl)ccc23)cc1CN1CCNCC1 | 11.8 µM | 0.0188 µM | 0.225 µM | 2.29 µM |
| CCN(CCN)Cc1cc(Nc2ccnc3cc(Cl)ccc23)ccc1O | 25.6 µM | 0.00547 µM | 0.00547 µM | 5.65 µM |
| Oc1ccc(Nc2ccnc3cc(Cl)ccc23)cc1CN1CCN(c2ccccn2)CC1 | 16.1 µM | 0.000323 µM | 0.0014 µM | 6.71 µM |
| Oc1ccc(Nc2ccnc3cc(Cl)ccc23)cc1CN1CCN(c2cccs2)CC1 | 50.4 µM | 0.00222 µM |  | 9.14 µM |
| CCN(CCNC(=O)[C@@H](N)CC(C)C)Cc1cc(Nc2ccnc3cc(Cl)ccc23)ccc1O | 22.3 µM | 0.0226 µM | 14.3 µM | 4.69 µM |
| Oc1ccc(Nc2ccnc3cc(Cl)ccc23)cc1CN1CCN(c2nccs2)CC1 | 5.02 µM | 0.00067 µM | 0.00042 µM | 17.7 µM |
| CCOC(=O)N1CCN(Cc2cc(Nc3ccnc4cc(Cl)ccc34)ccc2O)CC1 | 11.4 µM | 0.00528 µM | 0.00704 µM | 14.9 µM |
| C[C@H]1[C@H](OC(=O)CCC(=O)O)O[C@@H]2O[C@@]3(C)CC[C@H]4[C@H](C)CC[C@@H]1[C@@]24OO3 [ARTESUNATE] |  |  | 0.00246 µM |  |
| Oc1ccc(Nc2ccnc3cc(Cl)ccc23)cc1CN1CCN(c2nc3ccccc3[nH]2)CC1 | 2.44 µM | 0.00308 µM | 0.00154 µM | 1.87 µM |
| CCN(CCNC(=S)Nc1ccccc1)Cc1cc(Nc2ccnc3cc(Cl)ccc23)ccc1O | 8.46 µM | 0.00163 µM | 0.0065 µM | 2.05 µM |
| CCN(CCNC(=O)[C@@H](N)[C@@H](C)O)Cc1cc(Nc2ccnc3cc(Cl)ccc23)ccc1O | 54.4 µM | 0.047 µM | 14.1 µM | 15.3 µM |
| CCN(CCN/C(=N/C(=O)c1ccccc1)Oc1ccccc1)Cc1cc(Nc2ccnc3cc(Cl)ccc23)ccc1O | 10.2 µM | 0.00673 µM | 0.0101 µM | 2.86 µM |
| CCN(CCNC(=N)c1ccccc1)Cc1cc(Nc2ccnc3cc(Cl)ccc23)ccc1O | 5.34 µM | 0.0484 µM | 0.29 µM | 7.1 µM |
| CCN(CCNC(=N)Nc1ccccc1)Cc1cc(Nc2ccnc3cc(Cl)ccc23)ccc1O | 9.03 µM | 0.126 µM | 12.1 µM | 11.7 µM |
| Oc1ccc(Nc2ccnc3cc(Cl)ccc23)cc1CCl | 25.6 µM | 0.695 µM | 0.557 µM | > 83.5 µM |
| CCN(CCNC(=O)OC(C)(C)C)Cc1cc(Nc2ccnc3cc(Cl)ccc23)ccc1O | 8.81 µM | 0.00212 µM | 0.00212 µM | 8.77 µM |
